Source: ChEMBL document CHEMBL1156500, “Characterization of the metabolic activation of hepatitis C virus nucleoside inhibitor beta-D-2'-Deoxy-2'-fluoro-2'-C-methylcytidine (PSI-6130) and identification of a novel active 5'-triphosphate species” (J Biol Chem, 2007)

Columns and labels:
Assay type in all cases: ADME, cell-based
Conditions in all cases: hepatocytes
Hepatocyte [1] = experiment: Drug uptake in human hepatocyte at 2 uM after 24 hrs assessed as 1-((2R,3R,4R,5R)-3-fluoro-4-hydroxy-5-(hydroxymethyl)-3-methyl-tetrahydrofuran-2-yl)pyrimidine-2,4(1H,3H)-dione tri phosphate level per 10^6 cells
Method in brief: (§1)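 Primary human hepatocytes from 3 donors were plated on collagen and recovered for ≥18 h. They were exposed for 24 h, in duplicate, to 0–250 μM drug: 3H-labelled material diluted with unlabelled compound. Total intracellular radioactivity and individual phosphates were measured in methanol extracts by SAX HPLC with radiometric detection. Results are pmol/10^6 cells, mean ± S.D.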

Hepatocyte [2] = experiment: Drug uptake in human hepatocyte at 10 uM after 24 hrs assessed as 1-((2R,3R,4R,5R)-3-fluoro-4-hydroxy-5-(hydroxymethyl)-3-methyl-tetrahydrofuran-2-yl)pyrimidine-2,4(1H,3H)-dione tri phosphate level per 10^6 cells; method in brief: as §1
Hepatocyte [3] = experiment: Drug uptake in human hepatocyte at 25 uM after 24 hrs assessed as 1-((2R,3R,4R,5R)-3-fluoro-4-hydroxy-5-(hydroxymethyl)-3-methyl-tetrahydrofuran-2-yl)pyrimidine-2,4(1H,3H)-dione tri phosphate level per 10^6 cells; method in brief: as §1
Hepatocyte [4] = experiment: Drug uptake in human hepatocyte at 50 uM after 24 hrs assessed as 1-((2R,3R,4R,5R)-3-fluoro-4-hydroxy-5-(hydroxymethyl)-3-methyl-tetrahydrofuran-2-yl)pyrimidine-2,4(1H,3H)-dione tri phosphate level per 10^6 cells; method in brief: as §1
Hepatocyte [5] = experiment: Drug uptake in human hepatocyte at 100 uM after 24 hrs assessed as 1-((2R,3R,4R,5R)-3-fluoro-4-hydroxy-5-(hydroxymethyl)-3-methyl-tetrahydrofuran-2-yl)pyrimidine-2,4(1H,3H)-dione tri phosphate level per 10^6 cells; method in brief: as §1
Hepatocyte [6] = experiment: Drug uptake in human hepatocyte at 250 uM after 24 hrs assessed as 1-((2R,3R,4R,5R)-3-fluoro-4-hydroxy-5-(hydroxymethyl)-3-methyl-tetrahydrofuran-2-yl)pyrimidine-2,4(1H,3H)-dione tri phosphate level per 10^6 cells; method in brief: as §1
Hepatocyte [7] = experiment: Drug uptake in human hepatocyte at 2 uM after 16 hrs assessed as 1-((2R,3R,4R,5R)-3-fluoro-4-hydroxy-5-(hydroxymethyl)-3-methyl-tetrahydrofuran-2-yl)pyrimitrine-2,4(1H,3H)-trione tri phosphate level per 10^6 cells
Method in brief: (§2)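 Primary human hepatocytes from 4 donors were plated at 1.5 million cells/well on collagen and recovered for ≥18 h. They were dosed with 3H-labelled drug at 2 μM (10 μCi/ml) for 1–72 h, in duplicate, at 37°C. Cold 60% methanol extracts were run on SAX ion-exchange HPLC with radiometric detection and compared with reference standards. Results are pmol/10^6 cells, mean ± S.D.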

Hepatocyte [8] = experiment: Drug uptake in human hepatocyte at 2 uM after 24 hrs assessed as 1-((2R,3R,4R,5R)-3-fluoro-4-hydroxy-5-(hydroxymethyl)-3-methyl-tetrahydrofuran-2-yl)[…] tri phosphate level per 10^6 cells; method in brief: as §2
Hepatocyte [9] = experiment: Drug uptake in human hepatocyte at 2 uM after 48 hrs assessed as 1-((2R,3R,4R,5R)-3-fluoro-4-hydroxy-5-(hydroxymethyl)-3-methyl-tetrahydrofuran-2-yl)pyrimitrine-2,4(1H,3H)-trione tri phosphate level per 10^6 cells; method in brief: as §2
Hepatocyte [10] = experiment: Drug uptake in human hepatocyte at 2 uM after 72 hrs assessed as 1-((2R,3R,4R,5R)-3-fluoro-4-hydroxy-5-(hydroxymethyl)-3-methyl-tetrahydrofuran-2-yl)[…] tri phosphate level per 10^6 cells; method in brief: as §2
Hepatocyte [11] = experiment: Drug uptake in human hepatocyte at 2 uM after 24 hrs assessed per 10^6 cells
Hepatocyte [12] = experiment: Drug uptake in human hepatocyte at 10 uM after 24 hrs assessed per 10^6 cells; method in brief: as §1
Hepatocyte [13] = experiment: Drug uptake in human hepatocyte at 25 uM after 24 hrs assessed per 10^6 cells; method in brief: as §1
Hepatocyte [14] = experiment: Drug uptake in human hepatocyte at 50 uM after 24 hrs assessed per 10^6 cells; method in brief: as §1
Hepatocyte [15] = experiment: Drug uptake in human hepatocyte at 2 uM after 24 hrs assessed as 4-amino-1-((2R,3R,4R,5R)-3-fluoro-4-hydroxy-5-(hydroxymethyl)-3-methyl-tetrahydrofuran-2-yl)pyrimidin-2(1H)-one di phosphate level per 10^6 cells; method in brief: as §1
Hepatocyte [16] = experiment: Drug uptake in human hepatocyte at 10 uM after 24 hrs assessed as 4-amino-1-((2R,3R,4R,5R)-3-fluoro-4-hydroxy-5-(hydroxymethyl)-3-methyl-tetrahydrofuran-2-yl)pyrimidin-2(1H)-one di phosphate level per 10^6 cells; method in brief: as §1
Hepatocyte [17] = experiment: Drug uptake in human hepatocyte at 25 uM after 24 hrs assessed as 4-amino-1-((2R,3R,4R,5R)-3-fluoro-4-hydroxy-5-(hydroxymethyl)-3-methyl-tetrahydrofuran-2-yl)pyrimidin-2(1H)-one di phosphate level per 10^6 cells; method in brief: as §1
Hepatocyte [18] = experiment: Drug uptake in human hepatocyte at 50 uM after 24 hrs assessed as 4-amino-1-((2R,3R,4R,5R)-3-fluoro-4-hydroxy-5-(hydroxymethyl)-3-methyl-tetrahydrofuran-2-yl)pyrimidin-2(1H)-one di phosphate level per 10^6 cells; method in brief: as §1
Hepatocyte [19] = experiment: Drug uptake in human hepatocyte at 100 uM after 24 hrs assessed as 4-amino-1-((2R,3R,4R,5R)-3-fluoro-4-hydroxy-5-(hydroxymethyl)-3-methyl-tetrahydrofuran-2-yl)pyrimidin-2(1H)-one di phosphate level per 10^6 cells; method in brief: as §1
Hepatocyte [20] = experiment: Drug uptake in human hepatocyte at 250 uM after 24 hrs assessed as 4-amino-1-((2R,3R,4R,5R)-3-fluoro-4-hydroxy-5-(hydroxymethyl)-3-methyl-tetrahydrofuran-2-yl)pyrimidin-2(1H)-one di phosphate level per 10^6 cells; method in brief: as §1
Hepatocyte [21] = experiment: Drug uptake in human hepatocyte at 2 uM after 24 hrs assessed as 1-((2R,3R,4R,5R)-3-fluoro-4-hydroxy-5-(hydroxymethyl)-3-methyl-tetrahydrofuran-2-yl)pyrimidine-2,4(1H,3H)-dione di phosphate level per 10^6 cells; method in brief: as §1
Hepatocyte [22] = experiment: Drug uptake in human hepatocyte at 10 uM after 24 hrs assessed as 1-((2R,3R,4R,5R)-3-fluoro-4-hydroxy-5-(hydroxymethyl)-3-methyl-tetrahydrofuran-2-yl)pyrimidine-2,4(1H,3H)-dione di phosphate level per 10^6 cells; method in brief: as §1
Hepatocyte [23] = experiment: Drug uptake in human hepatocyte at 25 uM after 24 hrs assessed as 1-((2R,3R,4R,5R)-3-fluoro-4-hydroxy-5-(hydroxymethyl)-3-methyl-tetrahydrofuran-2-yl)pyrimidine-2,4(1H,3H)-dione di phosphate level per 10^6 cells; method in brief: as §1
Hepatocyte [24] = experiment: Drug uptake in human hepatocyte at 50 uM after 24 hrs assessed as 1-((2R,3R,4R,5R)-3-fluoro-4-hydroxy-5-(hydroxymethyl)-3-methyl-tetrahydrofuran-2-yl)pyrimidine-2,4(1H,3H)-dione di phosphate level per 10^6 cells; method in brief: as §1

Drug uptake (Hepatocyte [1]): 2.4 pmol
Drug uptake (Hepatocyte [2]): 9.6 pmol
Drug uptake (Hepatocyte [3]): 21.7 pmol
Drug uptake (Hepatocyte [4]): 34.9 pmol
Drug uptake (Hepatocyte [5]): 71.2 pmol
Drug uptake (Hepatocyte [6]): 84 pmol
Drug uptake (Hepatocyte [7]): 0.6 pmol
Drug uptake (Hepatocyte [8]): 1.3 pmol
Drug uptake (Hepatocyte [9]): 2 pmol
Drug uptake (Hepatocyte [10]): 2 pmol
Drug uptake (Hepatocyte [11]): 34.5 pmol
Drug uptake (Hepatocyte [12]): 165.5 pmol
Drug uptake (Hepatocyte [13]): 439.1 pmol
Drug uptake (Hepatocyte [14]): 847.9 pmol
Drug uptake (Hepatocyte [15]): 0.3 pmol
Drug uptake (Hepatocyte [16]): 2.4 pmol
Drug uptake (Hepatocyte [17]): 3.4 pmol
Drug uptake (Hepatocyte [18]): 8.2 pmol
Drug uptake (Hepatocyte [19]): 13.4 pmol
Drug uptake (Hepatocyte [20]): 19.6 pmol
Drug uptake (Hepatocyte [21]): 0.9 pmol
Drug uptake (Hepatocyte [22]): 4.8 pmol
Drug uptake (Hepatocyte [23]): 9.5 pmol
Drug uptake (Hepatocyte [24]): 20.3 pmol
SMILES: C[C@@]1(F)[C@H](O)[C@@H](CO)O[C@H]1n1ccc(N)nc1=O
